These results are taken from PubChem BioAssay AID488936 (Broad Institute, 2010).

Molecules are shown by their SMILES. Activity calls are given as the source filed them.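 How the source made its calls: active means compounds lowering caspase luminescence whose fitted AC50 is at most ten times their top valid dose; inconclusive means flat partial inhibition or a poor quality curve fit; inactive means the rest.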

The nature of the first test: reduction of caspase-3/7 signal in INS-1E – INS-1E rat cells, dry powder, set 2, orthogonal assay for beta-cell apoptosis inhibitor project, dose response (AID 488936). To be noted: INS-1E cytokine-induced caspase-3/7 luminescence, 48 h; at 23.5 µM (top of the series). A digest of the protocol: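 reagent = cytokine mix of IFN-gamma 50, TNF-alpha 25, IL-1β 10 ng/mL | material = rat INS-1E insulinoma beta cells, cytokine-induced apoptosis model | incubation = 48 h cytokine and compound exposure, 1 h detection | technique = Caspase-Glo 3/7 luminescence | evaluation = Caspase-3/7 IC50 from dose-response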
With `COc1ccc(S(=O)(=O)N(C)C[C@@H]2Oc3c(NC(=O)C4CCOCC4)cccc3C(=O)N([C@@H](C)CO)C[C@H]2C)cc1`, the activity change, negative = inhibition was -8.46% (inactive). For `COc1ccc(S(=O)(=O)N(C)C[C@@H]2Oc3c(cccc3N(C)C)C(=O)N([C@@H](C)CO)C[C@H]2C)cc1`, the activity change, negative = inhibition is -4.48% (inactive). On the same count and under the same terms, for `Cc1ccc(S(=O)(=O)N(C)C[C@@H]2Oc3c(NC(=O)Nc4cccc5ccccc45)cccc3C(=O)N([C@H](C)CO)C[C@H]2C)cc1` the value was -12.7% (inactive); for `COc1ccc(S(=O)(=O)N(C)C[C@@H]2Oc3c(NS(=O)(=O)c4ccc(C)cc4)cccc3C(=O)N([C@@H](C)CO)C[C@H]2C)cc1`, -2.16% (inactive). The same measure, in the same setting: the same measure for `COc1ccc(S(=O)(=O)N(C)C[C@@H]2Oc3c(NC(=O)C4CC4)cccc3C(=O)N([C@@H](C)CO)C[C@H]2C)cc1`: -6.93% (inactive).

The test is the same for the next values; noted with them: INS-1E cytokine-induced caspase-3/7 luminescence, 48 h; at 26 µM (top of the series).
As to `COc1ccc(S(=O)(=O)N(C)C[C@H]2Oc3c(NC(=O)Nc4cccc5ccccc45)cccc3C(=O)N([C@@H](C)CO)C[C@@H]2C)cc1`, the activity change, negative = inhibition is -9.65% (inactive). The same measure, in the same setting: for `C[C@@H]1CN([C@@H](C)CO)C(=O)c2cccc(NC(=O)Nc3cccc4ccccc34)c2O[C@H]1CN(C)S(=O)(=O)c1ccc(F)cc1` the value was 4.91% (inactive). As for `C[C@@H]1CN([C@@H](C)CO)C(=O)c2cccc(NC(=O)Nc3cccc4ccccc34)c2O[C@H]1CN(C)S(=O)(=O)c1ccc2c(c1)oc(=O)n2C`, the activity change, negative = inhibition is 0.941% (inactive). Same read-out and setting: for `C[C@@H]1CN([C@H](C)CO)C(=O)c2cccc(NC(=O)Nc3cccc4ccccc34)c2O[C@H]1CN(C)S(=O)(=O)c1ccc(Cl)cc1` the value was -4.82% (inactive); for `CNC[C@@H]1Oc2c(NC(=O)Nc3cccc4ccccc34)cccc2C(=O)N([C@@H](C)CO)C[C@H]1C`, -6.33% (inactive). Same read-out and setting: for `COc1ccc(S(=O)(=O)N(C)C[C@@H]2Oc3c(NC(=O)Nc4cccc5ccccc45)cccc3C(=O)N([C@@H](C)CO)C[C@H]2C)cc1Cl` the value was 12.6% (inactive); for `COc1ccccc1S(=O)(=O)N(C)C[C@@H]1Oc2c(NC(=O)Nc3cccc4ccccc34)cccc2C(=O)N([C@@H](C)CO)C[C@H]1C`, -13% (inactive). Still for that read-out and setting: for `COc1ccc(S(=O)(=O)N(C)C[C@@H]2Oc3c(NC(=O)NC(C)C)cccc3C(=O)N([C@@H](C)CO)C[C@H]2C)cc1` the value was -8.08% (inactive); for `C[C@@H]1CN([C@@H](C)CO)C(=O)c2cccc(NS(=O)(=O)c3ccccc3)c2O[C@H]1CN(C)Cc1ccc(C(F)(F)F)cc1`, 7.22% (inactive).

With `COc1ccc(S(=O)(=O)N(C)C[C@@H]2Oc3c(NS(=O)(=O)c4ccc(F)cc4)cccc3C(=O)N([C@@H](C)CO)C[C@H]2C)cc1`, the activity change, negative = inhibition is -9.27% (inactive). Turning to `Cc1ccc(S(=O)(=O)N(C)C[C@@H]2Oc3c(NC(=O)Nc4ccccc4)cccc3C(=O)N([C@@H](C)CO)C[C@H]2C)cc1`, the activity change, negative = inhibition is -11.7% (inactive). The same measure, in the same setting: for `COc1ccc(S(=O)(=O)N(C)C[C@@H]2Oc3c(NC(=O)C4CCCCC4)cccc3C(=O)N([C@@H](C)CO)C[C@H]2C)cc1` the value was -7.12% (inactive); for `N#Cc1ccc2cc(Br)c(C(F)(F)P(=O)(O)O)cc2c1`, -14.1% (inactive). On the same count and under the same terms, the same measure for `C[C@@H]1CN([C@H](C)CO)C(=O)c2cccc(NC(=O)Nc3ccc(F)cc3)c2O[C@H]1CN(C)S(=O)(=O)c1ccc(Cl)cc1`: 10.4% (inactive); for `C[C@@H]1CN([C@@H](C)CO)C(=O)c2cccc(NC(=O)Nc3cccc4ccccc34)c2O[C@H]1CN(C)S(C)(=O)=O`: -7.6% (inactive); for `COc1ccc(S(=O)(=O)N(C)C[C@@H]2Oc3c(NC(=O)Nc4ccc(F)cc4)cccc3C(=O)N([C@H](C)CO)C[C@H]2C)cc1`: -6.01% (inactive).

Take `COc1ccc(S(=O)(=O)N(C)C[C@@H]2Oc3c(NC(=O)c4ccncc4)cccc3C(=O)N([C@@H](C)CO)C[C@H]2C)cc1`: the activity change, negative = inhibition is -4.94% (inactive).

Consider `COc1ccc(S(=O)(=O)N(C)C[C@@H]2Oc3c(NC(=O)Nc4cccc5ccccc45)cccc3C(=O)N(C(C)C)C[C@H]2C)cc1`, for which the activity change, negative = inhibition was -6.92% (inactive). On the same count and under the same terms, the same measure for `COc1ccc(S(=O)(=O)N(C)C[C@@H]2Oc3c(NC(=O)Nc4ccc5c(c4)OCO5)cccc3C(=O)N([C@@H](C)CO)C[C@H]2C)cc1`: -4.99% (inactive); for `C[C@@H]1CN([C@@H](C)CO)C(=O)c2cccc(NC(=O)Nc3cccc4ccccc34)c2O[C@H]1CN(C)S(=O)(=O)c1ccc2c(c1)OCC2`: 3.67% (inactive); for `C[C@@H]1CN([C@@H](C)CO)C(=O)c2cccc(NC(=O)Nc3cccc4ccccc34)c2O[C@H]1CN(C)S(=O)(=O)c1ccc2ncsc2c1`: -18.8% (inactive). On to `COc1ccc(S(=O)(=O)N(C)C[C@@H]2Oc3c(NC(=O)NC4CCCCC4)cccc3C(=O)N([C@@H](C)CO)C[C@H]2C)cc1`, for which the activity change, negative = inhibition was -7.02% (inactive). Same read-out and setting: for `COc1ccc(S(=O)(=O)N(C)C[C@@H]2Oc3c(NC(=O)Nc4ccc(C(F)(F)F)cc4)cccc3C(=O)N([C@@H](C)CO)C[C@H]2C)cc1` the value was 13.3% (inactive). As for `COc1ccc(S(=O)(=O)N(C)C[C@@H]2Oc3c(NC(=O)Nc4cccc5ccccc45)cccc3C(=O)N([C@@H](C)CO)C[C@H]2C)c(OC)c1`, the activity change, negative = inhibition is -12.9% (inactive). The same measure, in the same setting: for `COc1ccc(S(=O)(=O)N(C)C[C@@H]2Oc3c(NS(=O)(=O)c4ccccc4)cccc3C(=O)N([C@@H](C)CO)C[C@H]2C)cc1` the value was -6.46% (inactive); for `COc1ccc(S(=O)(=O)N(C)C[C@@H]2Oc3c(NS(=O)(=O)c4ccc(Cl)cc4)cccc3C(=O)N([C@@H](C)CO)C[C@H]2C)cc1`, -4.43% (inactive); for `C[C@@H]1CN([C@@H](C)CO)C(=O)c2cccc(NC(=O)Nc3cccc4ccccc34)c2O[C@H]1CN(C)S(=O)(=O)c1cccc(F)c1`, 6.97% (inactive). Regarding `COc1ccc(S(=O)(=O)N(C)C[C@@H]2Oc3c(NS(=O)(=O)c4cn(C)cn4)cccc3C(=O)N([C@@H](C)CO)C[C@H]2C)cc1`, the activity change, negative = inhibition was -6.15% (inactive). On the same count and under the same terms, the same measure for `COc1ccc(S(=O)(=O)N(C)C[C@@H]2Oc3c(NC(=O)Nc4cccc5ccccc45)cccc3C(=O)N([C@@H](C)CO)C[C@@H]2C)cc1`: -6.51% (inactive). For the compound `Cc1ccc(S(=O)(=O)N(C)C[C@@H]2Oc3c(NC(=O)Nc4ccc(F)cc4)cccc3C(=O)N([C@@H](C)CO)C[C@H]2C)cc1`, the activity change, negative = inhibition was -11% (inactive).

With `COc1ccc(NC(=O)Nc2cccc3c2O[C@@H](CN(C)S(=O)(=O)c2ccc(OC)cc2)[C@H](C)CN([C@@H](C)CO)C3=O)cc1`, the activity change, negative = inhibition was -9.51% (inactive). The same measure, in the same setting: the same measure for `COc1ccc(S(=O)(=O)N(C)C[C@@H]2Oc3c(NC(=O)Nc4ccccc4)cccc3C(=O)N([C@H](C)CO)C[C@H]2C)cc1`: -7.43% (inactive). With `COc1ccc(S(=O)(=O)N(C)C[C@@H]2Oc3c(NC(=O)Nc4c(C)noc4C)cccc3C(=O)N([C@@H](C)CO)C[C@H]2C)cc1`, the activity change, negative = inhibition is -11.7% (inactive).

In the case of `C[C@@H]1CN([C@@H](C)CO)C(=O)c2cccc(NC(=O)Nc3cccc4ccccc34)c2O[C@H]1CN(C)S(=O)(=O)c1cn(C)cn1`, the activity change, negative = inhibition was -1.53% (inactive). The same measure, in the same setting: for `C[C@@H]1CN([C@H](C)CO)C(=O)c2cccc(NC(=O)Nc3ccccc3)c2O[C@H]1CN(C)S(=O)(=O)c1ccc(Cl)cc1` the value was -6.09% (inactive); for `COc1ccc(S(=O)(=O)N(C)C[C@H]2Oc3c(NC(=O)Nc4cccc5ccccc45)cccc3C(=O)N([C@H](C)CO)C[C@H]2C)cc1`, -14.4% (inactive). Same read-out and setting: for `C[C@@H]1CN([C@@H](C)CO)C(=O)c2cccc(NC(=O)Nc3cccc4ccccc34)c2O[C@H]1CN(C)S(=O)(=O)c1ccc(OC(F)(F)F)cc1` the value was 100% (inactive).

For the compound `COc1cccc(S(=O)(=O)N(C)C[C@@H]2Oc3c(NC(=O)Nc4cccc5ccccc45)cccc3C(=O)N([C@@H](C)CO)C[C@H]2C)c1`, the activity change, negative = inhibition is 14.2% (inactive). The same measure, in the same setting: for `C[C@@H]1CN([C@@H](C)CO)C(=O)c2cccc(NC(=O)Nc3ccccc3)c2O[C@H]1CN(C)S(=O)(=O)c1ccc(F)cc1` the value was -13.5% (inactive). On the same count and under the same terms, the same measure for `COc1ccc(S(=O)(=O)N(C)C[C@@H]2Oc3c(NC(=O)c4ccc(-c5nccs5)cc4)cccc3C(=O)N([C@@H](C)CO)C[C@H]2C)cc1`: 6.99% (inactive); for `COc1ccc(S(=O)(=O)N(C)C[C@@H]2Oc3c(NC(=O)c4nc5ccccc5s4)cccc3C(=O)N([C@@H](C)CO)C[C@H]2C)cc1`: -4.53% (inactive). On the same count and under the same terms, for `COc1ccc(S(=O)(=O)N(C)C[C@@H]2Oc3ccc(NC(=O)Nc4cccc5ccccc45)cc3C(=O)N([C@@H](C)CO)C[C@H]2C)cc1` the value was 5.17% (inactive); for `C[C@@H]1CN([C@@H](C)CO)C(=O)c2cccc(NC(=O)Nc3cccc4ccccc34)c2O[C@H]1CN(C)S(=O)(=O)c1ccc2c(c1)OCO2`, -4.01% (inactive). As to `C[C@@H]1CN([C@@H](C)CO)C(=O)c2cccc(NC(=O)Nc3cccc4ccccc34)c2O[C@H]1CN(C)S(=O)(=O)c1ccccc1`, the activity change, negative = inhibition was 6.84% (inactive). On to `C[C@@H]1CN([C@@H](C)CO)C(=O)c2cccc(NC(=O)Nc3ccccc3)c2O[C@H]1CN(C)S(=O)(=O)c1ccc(Cl)cc1`, for which the activity change, negative = inhibition was -7.25% (inactive).
